According to the RNAGym collection of RNA variant scans (doi:10.1126/science.aae0568):
Variants at the floor of the assay were thinned out.

B1: tRNA (parent)
chain: GUUCCGUUGGCGUAAUGGUAACGCGUCUCCCUCCUAAGGAGAAGACUGCGGGUUCGAGUCCCGUACGGAACG

Variants of: B1
Assay: yeast fitness relative to wild type (ratio to wild type); higher = fitter; tRNA-Arg(CCU), competitive growth, 37 C, YPD
Procedure, shortened: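 Variants of the tRNA-Arg(CCU) gene were chemically synthesised with a 3% per-site mutation rate across 69 sites and placed at the native genomic locus in Saccharomyces cerevisiae. Six parallel replicates of the pooled strains were competed in YPD at 37°C for 24 hours, and gene amplicons from the start and end populations were read by 100-nucleotide paired-end sequencing. Darwinian fitness relative to wild type was derived from changes in genotype frequencies. Genotypes required ≥ 100 starting reads, and estimates < 0.5 were set to 0.5.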

Variant	yeast fitness
U32G C33G G50A U53G A69G A70C	≤ 0.5
C31U U47G	0.526
U32A A45U A69C	0.706
C33G C61A C62U	≤ 0.5
U32A G38C U47A	≤ 0.5
C31U G48A C61U A65C	≤ 0.5
U32A C34U	0.531
U32A C34A	0.648
C33G C62A G63C	≤ 0.5
C31U G48C	1
C31U G48A	0.949
U32G G39C G52C C61U	≤ 0.5
U32A A37C	0.771
C33G C60G	≤ 0.5
C33G C60A	0.715
C31U G41C	0.796
U32C A40U	1.01
U32C A40C	0.986
U32C C49U A65C	0.793
U32C C49U A65G	0.778
C33A A36U G63A	≤ 0.5
C31U G48A A69U	0.757
C33G A36G	0.699
C33G C66A	≤ 0.5

Variant	yeast fitness
C33G C66U	0.787
C33A C49U G52A A70C	≤ 0.5
C33G G38A	0.684
U32G A45G U47C C49U A70U	≤ 0.5
U32A G52C C55U C61U C66U	≤ 0.5
C33G G38C G41C A43C U47G G67C	0.582
C31U G48A C61A	0.532
U32G G39C C62G G68A	≤ 0.5
C31U G44A A45U	0.893
C33A A40G	0.683
U32G U35G A36C C61G A70G	0.583
C31U G39A A45C	0.677
U32G C61U A69C	0.746
C31U C61U G68C	≤ 0.5
U32G U35A G48A G63C A69G	0.524
C31U G67C	0.902
U32C A45G A57U	≤ 0.5
C31U G39C G58A	0.552
C33A A43G A45C C60A	0.564
U32C A45U G67A	≤ 0.5
C31U U54C U59C	0.562
U32A A37C C60A	≤ 0.5
U32G A42G G58A C61U A70G	≤ 0.5
U32A A40U G41C C46A G52A	0.656

Variant	yeast fitness
C33A G39C G41C G44C A69C	0.577
U32A C33U U47A	0.54
C33G G44A G56A A65G	0.554
C33A U54G A70C	≤ 0.5
U32A A40U	0.774
U32A A40C	0.694
U32C C34U U53A C66U	≤ 0.5
C33G G39U A69C	≤ 0.5
C33G A43G U59A	≤ 0.5
U32C A42U G51C	0.533
C31U C66A	0.774
U32C C55A	0.632
U32C C55U	0.651
C33G A42C C49G G58C C62G	0.513
C31U G48C G67C	0.649
U32A C33U G52A	0.597
C33G A40G C66G	0.698
U32C G52A G58C	≤ 0.5
C33A C46G C60U	0.76
C33G A70G	0.633
U32A G58C	0.651
C33A U35A A70C	≤ 0.5
C31U G44C C60U	0.689
C33G A37G C46A C49U	≤ 0.5

Variant	yeast fitness
U32G C55A A57G	≤ 0.5
C33G A45G C55G G56C	≤ 0.5
C33G A42C C66G A70G	≤ 0.5
C33A G39C C49U U54A G68A	≤ 0.5
C33G G52A	0.582
C31U U35A G51C	≤ 0.5
C33A G50A	0.545
U32G A42C	0.62
U32G C33U A36C G56U C66A	≤ 0.5
U32C U64A	0.789
C31U G38C G51C C55U	≤ 0.5
U32G U35G A36C A37G C61G A70G	≤ 0.5
U32C A37C A57U	≤ 0.5
C33A A70U	0.655
U32G C33U A37G A43C	≤ 0.5
C31U U47C A65G A69U	≤ 0.5
U32A G39A G58A C61A C62G	≤ 0.5
U32A G63U U64A A65U	0.634
C33A A37G	0.531
C33A A37C	≤ 0.5
C33G A45G U64A	0.586
U32A C46U G63C	≤ 0.5
C31U G41C C61U	0.574
U32C C33U C62U A65G	0.58

Variant	yeast fitness
C33G A37G A43C G58C	0.547
U32G G68C	0.703
C33G A36U A57C	≤ 0.5
U32C U54C	0.687
U32C	0.966
U32A	0.742
U32G	0.664
U32G G39C C49U G52C	≤ 0.5
C31U C62G G68C	0.507
C33G A45U G51C	≤ 0.5
U32A G52C	≤ 0.5
U32G U59C C61A	≤ 0.5
C33G G51A A65C	0.709
C33G C34U G38C U47A	0.517
C33A G39C C49U U54A	≤ 0.5
C33G G44A U47C A57G	≤ 0.5
U32G C61U C66U	0.577
C33G A42G G52A A70U	≤ 0.5
U32C A37U G52A C66A	≤ 0.5
U32C U35A U47C	≤ 0.5
C31U G39C G52C	≤ 0.5
C31U G41C A43C	0.722
C31U G38C	0.845
C31U C55U C61A G67A	≤ 0.5

Variant	yeast fitness
U32C C34U A45U	0.662
U32G A40U U59A	≤ 0.5
C31U G58A A65C	0.65
U32A A42C G63C A65U C66U	≤ 0.5
C33G G41A G50A	0.624
U32C G41C	0.931
U32G G39C A43G G52C	0.571
U32C G44C	0.842
U32C C49U G50C	0.638
C33A C55G	0.564
U32C A43C A69G	≤ 0.5
C31U C60U C61G	≤ 0.5
U32A A42G C55U	≤ 0.5
C33A C34A	0.621
C33A C34G	0.755
U32G C61A	0.535
C33A C34G C60A A70C	≤ 0.5
U32A A37C A42C C49A U53A	≤ 0.5
C33G A42G G52A C62A A70U	0.589
C33G C55A G58A	0.609
U32G G41C	0.597
U32C C33U A42U A57G	≤ 0.5
U32G C49G	0.602
C33A C46U U59C G67A G68C	≤ 0.5

Variant	yeast fitness
C33A C34U G52A A57G	≤ 0.5
U32C C46G G52C G68C	≤ 0.5
C31U U47C G63A	0.687
U32A G41C A65U	≤ 0.5
U32A A69U	0.958
U32A A69C	0.882
C31U G58C U59G C61G	≤ 0.5
C33G A42U A45G	≤ 0.5
C33G G39C C55A	≤ 0.5
C31U G38C G63A G68C A69G	0.673
U32G C33A U47A C62U C66G	≤ 0.5
U32A C34U C61U	0.54
U32C A43C	0.83
C33G G44A G56A C61U	≤ 0.5
U32G A57C C62U	0.555
U32C U47A	0.9
C33G A42U C61G	≤ 0.5
U32A C55U	0.501
U32G A40C	0.692
U32G A40U	0.624
U32C G56C	0.676
U32C A45U C46G A69C	≤ 0.5
U32C G38C G52C	≤ 0.5
